Compounds with a hit are over-represented: about 1.4% of the library has one in this group of screens.
DNA FID counter: counter-screen for HCV NS3 helicase inhibitors: DNA intercalator displacement; DNA fluorescent intercalator displacement, fluorescence; inhibition, % at 7.9 µM; actives 0.17% (n = 290,000); AID 1845; in the data active = inhibition above about 37%;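 also: 0% = vehicle and 100% = reference compound; higher means more ethidium bromide displaced from hairpin DNA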
DDE Tn6 FP inh: inhibitors of Tn6 peptide binding to human fibrin DD(E); inhibition, % at 8.3 µM; Fibrin DD(E) TRITC-Tn6 fluorescence polarization displacement; actives 0.21% (n = 370,000); P02675;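 active = inhibition above a per-campaign cutoff: mean of compounds within control limits plus 3 SD, cut at about 15% in these data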;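 also: 0% = median of all compound wells on the plate and 100% = blocking peptide control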
Target sequence (P02675 whole entry, looked up): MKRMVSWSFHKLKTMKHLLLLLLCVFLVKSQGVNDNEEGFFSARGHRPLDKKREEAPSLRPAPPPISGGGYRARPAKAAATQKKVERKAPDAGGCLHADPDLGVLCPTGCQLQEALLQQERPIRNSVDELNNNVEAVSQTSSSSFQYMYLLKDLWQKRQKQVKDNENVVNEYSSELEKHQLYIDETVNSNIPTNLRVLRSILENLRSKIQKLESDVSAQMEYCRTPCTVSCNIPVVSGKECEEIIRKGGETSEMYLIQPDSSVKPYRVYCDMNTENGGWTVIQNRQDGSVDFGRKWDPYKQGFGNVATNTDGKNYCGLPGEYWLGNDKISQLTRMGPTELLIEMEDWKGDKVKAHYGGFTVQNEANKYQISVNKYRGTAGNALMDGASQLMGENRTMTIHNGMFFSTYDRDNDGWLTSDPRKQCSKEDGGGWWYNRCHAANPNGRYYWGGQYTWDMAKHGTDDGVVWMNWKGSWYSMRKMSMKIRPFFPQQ
PLC-beta3 inh: inhibitors of human phospholipase C beta3. Q01970. Purified PLC-beta3, fluorogenic substrate, fluorescence. inhibition, % at 12.2 µM. actives 0.18% (n = 370,000);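 also: 0% = median of compound wells on plate and 100% = full blocker control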
DDE Tn7 FP inh: inhibitors of Tn7 peptide binding to human fibrin DD(E); P02675; FP displacement of FITC-Tn7 peptide from fibrin DD(E); 0% = median of compound wells per plate; inhibition, % at 8.3 µM; actives 0.13% (n = 370,000);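 active = inhibition above the mean of compounds falling within the control limits plus 3 SD of them, cut at about 14% in these data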;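 also: 0% = plate median of compound wells and 100% = 10 µM Aha-Tn7 peptide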
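Assay system: Human clot-derived fibrin DD(E) complex | Buffer or medium: Tris/NaCl/CaCl2 buffer, pH 7.8 | Repeats: One replicate per compound | Benchmarks: Aha-Tn7 high control | Measure: % inhibition scaled between sample-field median and high-control FP | Schedule: 10 min plus 3 h, room temperature | Signal: Fluorescence polarization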
PLCg1 inh: inhibitors of human phospholipase C gamma1; P19174; purified PLC-gamma1, fluorogenic substrate, fluorescence; inhibition, % at 12.2 µM; actives 0.84% (n = 370,000); in the data active = inhibition above about 9.5%
PLCgamma1 ctr: inhibits human PLC-gamma1 in PLC-beta3 counter-screen; inhibition, % at 12.3 µM; actives 3.1% (n = 3,300); purified PLC-gamma1, fluorogenic substrate, fluorescence; shares compounds with PLCg1 inh; in the data active = inhibition above about 9.5%
PLCbeta3 conf: human PLC-beta3 inhibition, confirmation | shares compounds with PLCg1 inh | purified PLC-beta3, fluorogenic substrate fluorescence | inhibition, % at 12.3 µM | actives 1% (n = 3,300)
The depositor's hits bear a star; i = inactive; nt = no result given. Rule as the data show it, unless noted: active = inhibition above about 11%; inactive = the rest.

SMILES	DNA FID counter	DDE Tn6 FP inh	PLC-beta3 inh	DDE Tn7 FP inh	PLCg1 inh	PLCgamma1 ctr	PLCbeta3 conf
O=C(COc1ccccc1)NS(=O)(=O)c1ccccc1	1	6	-1	3	10.0*	-7	-1
Cc1ccc(-c2c[n+](CC(=O)Nc3nc(-c4ccccc4)cs3)c3n2CCC3)cc1	19	-2	11*	0	12*	4	3
C=CC[C@@H](CC(=O)NCCO)C(=O)N[C@@H](COC(=O)[C@@H](CC=C)CC(=O)OC(C)(C)C)Cc1ccccc1	nt	5	7	-5	10.0*	-7	-4
CC(C(=O)Nc1ccc(C(=O)O)c(O)c1)N1C(=O)/C(=C\c2ccco2)SC1=S (configuration not stated)	-14	nt	nt	nt	nt	nt	nt
COc1ccc(CCNC(=O)c2cccc(Br)c2)cc1OC	-7	-8	2	10	11*	-3	0
Oc1ccc(C=Nc2ccc3ncccc3c2)c(O)c1	-1	nt	nt	nt	nt	nt	nt
Cc1ccc(-c2c[n+](CC(=O)Nc3ccccc3C)c3n2CCC3)cc1	6	-4	-5	0	9.8*	-1	2
CCC(C)[C@H]1CNCCN1CCc1cccc2ccccc12 (some centres not stated)	nt	0	8	-6	11*	-5	0
Nc1cccc(C(=O)Nc2ccc3nc(-c4cccnc4)[nH]c3c2)c1	-5	0	5	-7	12*	-7	-5
COc1ccc(CC2(CO)CCN(Cc3nc(C(C)C)cs3)CC2)cc1	9	-3	7	-3	13*	-6	-1
O=C(CSc1ccc2nc(-c3ccccc3)cn2n1)NCC1CCCO1 (configuration not stated)	-25	-8	-430	-7	-298	nt	nt
Cc1cc(Oc2ccc(C#N)cc2)nc(N2CCOCC2)n1	-5	2	1	2	0	nt	nt
C[C@@H](O)CNC(=O)c1[nH]cnc1C(=O)Nc1ccc(CNC(=O)OC(C)(C)C)cc1	nt	3	-2	-7	1	nt	nt
CC(=O)C1C(c2ccccc2)c2c(n[nH]c2C)CC1(C)O (configuration not stated)	-4	-2	3	0	12*	-4	-3
CN1CC=C(c2ccc(C(F)(F)F)cc2)N(c2ccccc2)C1=O	nt	0	-3	5	1	nt	nt
O=C(CSc1nnc(CNC(=O)c2ccc(F)cc2)o1)NCC1CCCO1 (configuration not stated)	-1	-4	-6	-6	-1	nt	nt
O=C(O)c1cccc(-c2ccc(/C=c3/sc4nc5ccccc5n4c3=O)o2)c1	-12	-1	-13	0	18*	-182	-176
COc1cccc(CNCc2ccccn2)c1OC	2	1	14*	-5	3	-6	-4
COc1cccc(-c2csc(NC(=O)Nc3ccccc3)n2)c1	-7	-40	-7	1	12*	3	0
O=C(COC(=O)/C=C/c1cccc(F)c1)NNC(=O)c1ccccc1	-5	-5	4	-4	11*	-10	-5
Cc1[nH]c(=O)c(C#N)c(C)c1CSc1ncccn1	nt	3	6	-2	12*	-6	0
CC(=O)c1ccccc1OC(=O)COc1ccc([N+](=O)[O-])cc1	0	2	-3	3	6	nt	nt
Cc1cccc([C@@H]2[C@@H]3C(=O)N(Cc4ccccc4)C(=O)[C@@H]3[C@]3(Cc4ccc(Cl)cc4)C(=O)N(c4ccccc4)C(=O)N23)c1	-4	0	-4	3	-1	nt	nt
O=C(O)/C=C/C(=O)NNC(=O)c1cccc(Br)c1	-8	-2	-7	-4	-4	nt	nt
O=C1/C(=C\c2ccc(O)cc2)SC(=S)N1c1cccnc1	7	-5	-8	-11	-8	nt	nt
SMILES	DNA FID counter	DDE Tn6 FP inh	PLC-beta3 inh	DDE Tn7 FP inh	PLCg1 inh	PLCgamma1 ctr	PLCbeta3 conf
CC(C)N1CCN(c2ccc(OCC3COC(Cn4cncn4)(c4ccc(Cl)cc4Cl)O3)cc2)CC1 (configuration not stated)	nt	1	9	-3	9.8*	2	0
Cc1ccc(S(=O)(=O)N2[C@@H](c3ccc(Cl)cc3)C(C(=O)O)=CC[C@H]2c2ccc(Cl)cc2)cc1	nt	-14	-7	-3	9.8*	-4	-4
S=C(NCCCNC(=S)Nc1ccccc1)Nc1ccccc1	-17	-7	4	1	13*	-7	-5
COc1ccc(-n2ncc3c2CC(C)(C)CC3NC(=O)CCN2CCCC2=O)cc1 (configuration not stated)	-44	0	-4	-5	1	nt	nt
CN=C(Cc1ccccc1)C1=C(O)CC(C)(C)CC1=O	-3	-8	0	3	0	nt	nt
Cc1ccccc1CN1CCN(CC(=O)NCCCN2CCN(c3ccc(F)cc3)CC2)C1=O	7	-8	13*	-4	9.6*	-2	-3
CC(=O)c1[nH]c(C)c(C(C)=O)c1C	-1	11	2	5	-1	nt	nt
CC(=O)Nc1ccc(S(=O)(=O)N2c3ccc(F)cc3CCC2C)cc1 (configuration not stated)	nt	-7	-4	-2	10*	-7	-3
Cc1cccc(NS(=O)(=O)c2ccc3c(c2)Cc2cc(S(=O)(=O)Nc4cccc(C)c4C)ccc2-3)c1C	-3	-2	4	-1	10*	-7	-2
Cc1ccc(CN2CCCC(C(=O)N3CCCC3)C2)cc1 (configuration not stated)	-2	-4	-1	3	2	nt	nt
O=C(CSc1nnc(-c2ccccc2)n1Cc1ccco1)Nc1ccc(OCc2ccccc2)cc1	nt	-9	7	-7	11*	1	0
C=CC[C@@H](CC(=O)N[C@@H](CO)Cc1ccccc1)C(=O)N[C@H](COC(=O)[C@@H](CC=C)CC(=O)OC(C)(C)C)Cc1ccccc1	nt	-7	-1	-1	2	nt	nt
Oc1ccc(C[C@@H]2CNCCN2CCc2cccc3ccccc23)cc1	nt	4	1	-6	0	nt	nt
COc1cc(CNC2CCCC2)cc(Cl)c1OCc1ccc(F)cc1	26	8	3	-1	1	nt	nt
O=C(c1ccccc1F)N1CCOCC1	2	5	0	3	1	nt	nt
O=C1CC(=C(c2ccccc2)c2ccccc2)C(=O)N1CCCCN1CCN(c2cccc(Cl)c2)CC1	5	-8	11*	-1	20*	-1	2
Cc1cccc(S(=O)(=O)N2CCCc3ccccc32)c1	-22	-3	-6	10	9.6*	-2	4
COc1ccc(CC2(CO)CCN(S(=O)(=O)c3cccc4cccnc34)CC2)cc1	-36	1	-2	1	1	nt	nt
COc1cccc(NC(=O)C(Sc2nnc(Nc3ccccc3C)s2)c2ccccc2)c1 (configuration not stated)	-15	-3	4	-5	10.0*	8	1
CCNC(=O)C1(C)CCN(C(=O)c2ccc(OC)c(OC)c2)C1 (configuration not stated)	nt	6	7	-2	9.7*	-8	-1
COc1ccc(NC(=O)c2cc(-c3ccc(OC)c(OC)c3)on2)cc1OC	0	6	10	8	10.0*	-155	-194

Screening results from PubChem BioAssay.
